RGS4 block: inhibitors of human RGS4 | B-score at 10 µM | actives 0.45% (n = 310,000) | AID 463165 | HEK293 M3R/RGS4 inducible, Fluo-4 calcium flux; stronger effect = higher value; triggered by carbachol at its EC20 | P49798;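 active = B-score, a plate-corrected calcium signal, over three deviations above library mean, with baseline fluorescence within five deviations of library mean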;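 note: RGS4 expression induced by doxycycline in cells with stable M3 receptor; B-score is computed from the integrated fluorescence ratio over baseline after carbachol; higher B-score means a larger calcium signal and so more RGS4 inhibition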
Target sequence (P49798 whole entry, looked up): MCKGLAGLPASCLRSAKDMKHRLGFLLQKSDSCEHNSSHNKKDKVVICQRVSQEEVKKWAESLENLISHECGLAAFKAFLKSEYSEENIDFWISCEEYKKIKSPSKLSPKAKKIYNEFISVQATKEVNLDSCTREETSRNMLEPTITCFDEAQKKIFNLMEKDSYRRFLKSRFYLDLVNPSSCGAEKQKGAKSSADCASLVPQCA
MrgX1 PAM: human MrgX1 positive allosteric modulation, primary screen. B-score at 10 µM. MrgX1-HEK293, Fluo-4 calcium flux, FDSS; stronger effect = higher value. actives 0.63% (n = 310,000);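 active = plate-corrected calcium response at least 3 library SD above typical, normal starting fluorescence, not activating the receptor alone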;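 note: compound read alongside a low EC10 to EC30 dose of BAM8-22 agonist; peak minus trough fluorescence over baseline measured at the second addition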
RGS4 act: RGS4 potentiation or activation; HEK293 M3R/inducible RGS4, carbachol calcium flux Fluo4; stronger effect = lower value; B-score at 10 µM; actives 0.92% (n = 310,000); AID 463111;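 active = B-score of the integrated calcium signal more than 4 SD below the library mean, with starting fluorescence not abnormally high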;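 note: negative B-score means reduced calcium response which marks RGS4 activation or potentiation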
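Assay system: HEK293 FlpIn-TREx cells, stable M3R, doxycycline-inducible RGS4 / Probe or stimulus: carbachol, ECmax concentration / Times: overnight RGS4 induction, 30 min dye load 37 °C, 20 min compound RT / Signal: kinetic calcium fluorescence imaging with Fluo4-AM dye, 2 µM / Measure: Agonist-evoked peak-minus-minimum fluorescence over baseline, integrated ratio, B score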
MrgX1 agonist: human MrgX1 receptor agonism, primary screen; Q96LB2; MrgX1-HEK293 cells, Fluo-4 calcium fluorescence, agonist mode; stronger effect = higher value; B-score at 10 µM; actives 0.44% (n = 310,000); AID 588627;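 active = calcium response B-score plate-corrected fluorescence ratio at least 3 library SD, with starting fluorescence B-score inside 5 SD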
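Test system: HEK293 cells stably expressing human MrgX1 receptor; Input: fifteen thousand cells per well; Dosing: compound delivered in addition one of three; Schedule: overnight seeding, then 1 h dark dye loading; Technique: Fluo-4 NW calcium fluorescence; Measure: B-scored fluorescence response ratio; Controls: positive and negative controls per plate.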
MrgX1 antag: blocks BAM8-22 activation of human MrgX1 receptor; B-score at 10 µM; Q96LB2; actives 1.3% (n = 310,000); AID 588676; MRGX1-HEK293 calcium flux, Fluo-4, BAM8-22 antagonism; stronger effect = lower value;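 active = calcium-response B-score plate-corrected more than 3 library SD below zero, starting fluorescence within 5 deviations, no agonist response on first addition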;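 note: peak minus trough fluorescence over baseline after final BAM8-22 challenge near maximal dose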
The depositor's hits bear a star; i = inactive; ! = not active in a repeat. Rows were chosen to be rich in hits. Some 3.5% of all compounds tested hit in one or more screens of this group.

SMILES | RGS4 block | MrgX1 PAM | RGS4 act | MrgX1 agonist | MrgX1 antag
OCCN1CCN(CC(O)C(F)(F)F)CC1 (stereo unspecified) | i | i | i | i | i
C/C(=N\NC(=O)c1cccc(S(=O)(=O)Nc2ccccc2Cl)c1)c1ccco1 | i | i | i | i | i
O=[N+]([O-])c1cc([N+](=O)[O-])c(Oc2c(F)ccc(F)c2F)cc1NN1CCCCC1 | i | i | -7.2* | i | i
COc1ccc(C)cc1NC(=O)NNC(=O)C(C)Oc1ccc(F)cc1Cl (stereo unspecified) | i | i | i | i | i
CCN(CC)CCCN=Cc1c(-c2ccccc2)[nH]n(-c2nc3ccccc3s2)c1=O | i | i | i | i | i
COc1cccc(C(=O)Nc2ccc(C(=O)c3ccncc3)cc2)c1 | i | 7.1* | i | i | i
COc1ccc(Nc2nc(-c3ccccc3O)nc3ccccc23)cc1 | i | i | -7* | i | i
CCC(C)Sc1ccc(-c2nc3ccc(C)cn3c2NCc2ccccc2)cc1OC (stereo unspecified) | i | i | -8.6* | i | i
CCOC(=O)Nc1ccc2c(c1)N(C(=O)CCN(C)C)c1ccccc1S2 | i | i | -7* | i | i
CC(SC#N)C(=O)C12CC3CC(CC(C3)C1)C2 (stereo unspecified) | i | i | i | i | -5.1*
CCC(=O)Nc1cccc(C2=NOC3(C2)C[C@@H](C(N)=O)N(C(=O)COc2ccc(Cl)cc2)C3)c1 (stereo partly specified) | i | 8.9* | i | i | i
Cc1cc(/C=C2\C(=N)N3N=C(C(C)C)SC3=NC2=O)c(C)n1Cc1ccccc1 | i | 16* | i | i | i
CCOc1cc(/C=C2/C(=O)ON=C2C)cc(Br)c1O | i | i | i | 58* | i
CC(C)N1CCc2c(sc(NC(=O)c3cc(-c4cccs4)nc4ccccc34)c2C(N)=O)C1 | i | i | -11* | i | i
CC(=O)Oc1ccc(C(=O)Nc2cccc(C(=O)Nc3ccccc3C(=O)O)c2)cc1 | i | i | i | i | i
COc1ccccc1NC(=O)CCCCCN1C(=O)c2cccc([N+](=O)[O-])c2C1=O | i | i | i | i | i
C/C(=N\NC(=O)c1nc2ccccn2c1C)c1cc2ccccc2o1 | i | i | i | i | i
c1csc(-c2nc(CN3CCSCC3)cs2)c1 | i | i | i | i | i
Cc1ccccc1SCC(=O)OCC(=O)Nc1sccc1C(N)=O | i | i | i | i | i
Cn1c2ccccc2c2cc(/C=N/NC(=O)c3cc(O)ccc3O)ccc21 | i | i | -9* | i | i
COc1ccc(Nc2nc(-c3ccccc3F)nc3ccccc23)cc1OC | i | i | -7.2* | i | i
CC1CCN(CCOc2cccc(Br)c2)CC1 | i | i | i | i | i
COc1ccc(-c2c[n+]3c(n2-c2ccccc2)SCC3)cc1 | i | i | -8.5* | i | i
CCCN1C(=O)/C(=C/c2c(N3CCNC(=O)C3CC(=O)OCC)nc3c(C)cccn3c2=O)SC1=S (stereo unspecified) | i | i | i | i | i
COc1ccc(N2CCN(C3CCN(S(=O)(=O)c4ccc(F)cc4)CC3)CC2)cc1 | i | i | i | i | i
SMILES | RGS4 block | MrgX1 PAM | RGS4 act | MrgX1 agonist | MrgX1 antag
O=c1cc(N2CCCCC2)c(-c2ccccc2)nn1Cc1ccc(Cl)cc1Cl | i | i | -8.7* | i | i
COc1ccc(NS(=O)(=O)c2cccc(C(=O)NNC(=O)c3cccn3C)c2)cc1 | i | i | i | i | i
CCCC[C@@H]1C[C@H]1[C@@H](NC(=O)c1ccccc1)c1ccccc1C(F)(F)F | i | i | i | i | i
O=C(c1cc(-c2ccncc2)nc2ccccc12)N1CCN(c2ccccc2O)CC1 | i | i | i | i | i
Cc1cc(/C=C2/C(=N)N3C(=NC2=O)SN=C3S(C)(=O)=O)c(C)n1-c1ccc(F)cc1 | i | 18* | i | i | i
Cc1ccc(S(=O)(=O)N2CC(C)N(C(=O)N3CCOCC3)C2)cc1 (stereo unspecified) | i | i | i | i | i
O=C(Nc1ccc([N+](=O)[O-])cc1)Nc1ccc(Cl)cc1F | i | i | i | i | -4.9*

Assay outcomes (PubChem BioAssay)
